Test results taken from ChEMBL document CHEMBL3864137, “Design, Synthesis, and Pharmacological Evaluation of 2-(2,5-Dimethyl-5,6,7,8-tetrahydroquinolin-8-yl)-N-aryl Propanamides as Novel Smoothened (Smo) Antagonists” (J Med Chem, 2016).
The source made the active and inactive calls. The rule behind the calls is not given here.

Legend:
Protein smoothened = Protein smoothened (Mus musculus, UniProt P56726); test: Inhibition of Smo-mediated Hh signalling pathway in mouse Shh Light2 cells by Gli-luciferase reporter gene assay; type: cell-based
Sequence of Protein smoothened (P56726 whole entry): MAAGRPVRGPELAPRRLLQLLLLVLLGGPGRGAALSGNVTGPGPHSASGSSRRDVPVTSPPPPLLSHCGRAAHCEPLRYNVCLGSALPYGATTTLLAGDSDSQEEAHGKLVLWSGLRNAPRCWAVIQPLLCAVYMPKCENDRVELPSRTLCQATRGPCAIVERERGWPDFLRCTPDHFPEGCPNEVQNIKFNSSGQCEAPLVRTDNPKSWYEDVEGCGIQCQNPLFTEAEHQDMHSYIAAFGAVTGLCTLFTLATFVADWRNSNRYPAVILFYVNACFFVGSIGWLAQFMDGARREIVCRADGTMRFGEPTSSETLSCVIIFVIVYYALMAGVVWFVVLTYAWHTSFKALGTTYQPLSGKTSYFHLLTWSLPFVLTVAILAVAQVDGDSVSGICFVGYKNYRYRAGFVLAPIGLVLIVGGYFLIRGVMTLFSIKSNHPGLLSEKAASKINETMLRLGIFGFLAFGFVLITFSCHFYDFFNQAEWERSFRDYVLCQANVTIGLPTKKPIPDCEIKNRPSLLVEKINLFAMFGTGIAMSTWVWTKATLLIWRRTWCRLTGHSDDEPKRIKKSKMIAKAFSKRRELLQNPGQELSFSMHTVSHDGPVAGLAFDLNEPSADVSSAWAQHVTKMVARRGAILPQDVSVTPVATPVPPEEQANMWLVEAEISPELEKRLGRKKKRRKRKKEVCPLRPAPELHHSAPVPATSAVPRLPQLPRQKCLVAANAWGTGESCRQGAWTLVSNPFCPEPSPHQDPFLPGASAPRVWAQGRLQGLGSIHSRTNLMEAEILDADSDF
Summary of the method: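 Light II cells (NIH-3T3 stably carrying a Gli-responsive firefly luciferase reporter plus a Renilla luciferase vector), seeded in 96-well plates and treated. Firefly/Renilla activity in the lysates read by dual luciferase assay on a luminometer. IC50 is the mean ± SD of three separate experiments.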

[1] = Cytotoxicity against human KB cells; type: toxicity, cell-based
[2] = target: Voltage-gated inwardly rectifying potassium channel KCNH2 (Homo sapiens, UniProt Q12809); test: Inhibition of human ERG
Sequence of Voltage-gated inwardly rectifying potassium channel KCNH2 (Q12809 whole entry): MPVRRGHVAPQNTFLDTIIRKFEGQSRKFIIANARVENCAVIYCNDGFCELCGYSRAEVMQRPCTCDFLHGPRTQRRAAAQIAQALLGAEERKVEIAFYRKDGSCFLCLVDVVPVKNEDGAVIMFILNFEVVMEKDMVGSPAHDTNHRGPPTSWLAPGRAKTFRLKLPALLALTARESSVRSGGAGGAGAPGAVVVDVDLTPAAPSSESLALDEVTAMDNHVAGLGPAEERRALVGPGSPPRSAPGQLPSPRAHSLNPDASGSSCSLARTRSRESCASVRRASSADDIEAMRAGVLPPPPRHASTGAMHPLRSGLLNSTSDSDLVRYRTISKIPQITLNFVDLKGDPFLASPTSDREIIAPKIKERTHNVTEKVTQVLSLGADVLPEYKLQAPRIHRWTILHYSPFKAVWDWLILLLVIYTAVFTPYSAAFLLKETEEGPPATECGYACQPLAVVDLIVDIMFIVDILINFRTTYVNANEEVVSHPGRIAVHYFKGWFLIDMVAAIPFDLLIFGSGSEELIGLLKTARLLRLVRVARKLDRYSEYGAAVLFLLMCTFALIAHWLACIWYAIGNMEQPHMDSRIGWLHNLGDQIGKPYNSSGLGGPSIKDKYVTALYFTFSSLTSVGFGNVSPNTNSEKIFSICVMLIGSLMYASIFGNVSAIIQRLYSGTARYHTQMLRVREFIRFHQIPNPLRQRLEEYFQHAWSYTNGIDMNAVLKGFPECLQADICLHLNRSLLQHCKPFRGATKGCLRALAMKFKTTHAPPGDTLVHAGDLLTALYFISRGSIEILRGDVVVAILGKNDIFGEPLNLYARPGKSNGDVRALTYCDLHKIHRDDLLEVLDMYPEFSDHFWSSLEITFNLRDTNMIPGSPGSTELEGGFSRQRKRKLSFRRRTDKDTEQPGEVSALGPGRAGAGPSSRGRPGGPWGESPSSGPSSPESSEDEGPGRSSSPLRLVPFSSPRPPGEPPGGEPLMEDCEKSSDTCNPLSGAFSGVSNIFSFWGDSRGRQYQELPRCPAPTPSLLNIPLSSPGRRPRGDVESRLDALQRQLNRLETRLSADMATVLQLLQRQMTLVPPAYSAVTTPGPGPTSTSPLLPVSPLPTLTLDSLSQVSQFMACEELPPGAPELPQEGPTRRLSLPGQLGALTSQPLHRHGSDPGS

[3] = target: Protein smoothened (Homo sapiens) (UniProt Q99835); conditions: HEK293, 5 uM
Sequence of Protein smoothened (Homo sapiens) (Q99835 whole entry): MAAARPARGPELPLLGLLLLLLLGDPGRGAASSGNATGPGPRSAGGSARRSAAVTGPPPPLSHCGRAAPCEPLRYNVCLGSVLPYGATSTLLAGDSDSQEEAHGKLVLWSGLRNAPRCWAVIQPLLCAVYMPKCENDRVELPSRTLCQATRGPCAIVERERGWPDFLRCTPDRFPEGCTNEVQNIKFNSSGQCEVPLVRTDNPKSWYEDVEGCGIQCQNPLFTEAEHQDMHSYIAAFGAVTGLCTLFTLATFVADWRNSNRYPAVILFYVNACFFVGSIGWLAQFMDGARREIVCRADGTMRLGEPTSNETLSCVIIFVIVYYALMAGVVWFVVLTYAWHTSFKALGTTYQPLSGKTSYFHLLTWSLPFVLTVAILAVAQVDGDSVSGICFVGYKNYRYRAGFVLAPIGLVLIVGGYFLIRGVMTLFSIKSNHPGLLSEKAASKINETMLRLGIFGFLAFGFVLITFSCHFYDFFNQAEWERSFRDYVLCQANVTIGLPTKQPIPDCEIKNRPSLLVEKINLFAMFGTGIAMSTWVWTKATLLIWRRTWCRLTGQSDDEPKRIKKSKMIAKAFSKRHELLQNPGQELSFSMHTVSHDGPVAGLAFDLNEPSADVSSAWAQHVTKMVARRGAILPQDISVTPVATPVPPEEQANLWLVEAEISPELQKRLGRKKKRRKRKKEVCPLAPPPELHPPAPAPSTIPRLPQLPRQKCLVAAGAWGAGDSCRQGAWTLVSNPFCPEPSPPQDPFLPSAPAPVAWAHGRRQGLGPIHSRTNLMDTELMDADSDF

[4] = target: Protein smoothened (Homo sapiens) (UniProt Q99835); conditions: HEK293, 5 uM; remark: listed apart in the source
LS174T = test: Inhibition of PGE2-stimulated TCF/LEF transactivation in human LS174T cells at 20 uM measured after 6 hrs by dual luciferase reporter gene assay; type: cell-based
Summary of the method: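 LS174T cells stimulated with PGE2 and treated for 6 h, then lysed for dual luciferase reporter analysis of TCF/LEF activity. Mean ± SD.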

[5] = target: Protein smoothened (Mus musculus) (UniProt P56726); test: Potency index, ratio of vismodegib IC50 to test compound IC50 for Smo-mediated Hh signalling pathway in mouse Shh Light2 cells; type: cell-based
Sequence of Protein smoothened (Mus musculus) (P56726 whole entry): as the sequence (P56726 whole entry) above
Summary of the method: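 Ratio of reference to test IC50, both taken from the Gli-luc dual luciferase assay in light II cells (NIH-3T3 with stable Gli-firefly reporter and Renilla vector). IC50 values are from three separate experiments.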

[6] = target: Protein smoothened (Mus musculus) (UniProt P56726); test: Inhibition of Smo-mediated Hh signalling pathway in mouse Shh Light2 cells assessed as suppression of Gli1-mRNA expression at 0.1 uM measured after 36 hrs by RT-qPCR analysis; type: cell-based
[7] = target: Protein smoothened (Homo sapiens) (UniProt Q99835); test: Antagonist activity at wild-type Smo (unknown origin) expressed in mouse Shh Light2 cells assessed as suppression of Gli-mRNA expression measured after 36 hrs by dual luciferase reporter gene assay; type: cell-based; conditions: in the assay text read “Gli-luciferase activity” for “Gli-mRNA expression”
Summary of the method: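 Light II cells transfected with wild-type Smo plasmid to drive Gli-luciferase, exposed to compound for 36 h, then harvested for dual luciferase reporter assay. Mean ± SD.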

[8] = target: Protein smoothened (Homo sapiens) (UniProt Q99835); test: Displacement of BODIPY-cyclopamine from human Smo expressed in HEK293 cells at 0.1 uM measured after 10 hrs by DAPI staining based fluorescence microscopic assay; type: cell-based
Summary of the method: (§1)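 HEK293 cells on coverslips transfected with hSmo constructs and incubated with BODIPY-cyclopamine plus test drug for 10 h. After PBS wash, paraformaldehyde fixation and Triton X-100 permeabilization, cells were either analysed by FACS or DAPI-mounted for fluorescence microscopy; three experiments.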

[9] = target: Protein smoothened (Homo sapiens) (UniProt Q99835); test: Displacement of BODIPY-cyclopamine from human Smo expressed in HEK293 cells at 0.1 uM measured after 10 hrs by FACS analysis; type: cell-based; summary of the method: as §1
Medulloblastoma cell = test: Antiproliferative activity against mouse medulloblastoma cells isolated from Ptch+/- p53-/- mouse measured after 72 hrs by MTS assay; type: functional
Summary of the method: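 Medulloblastoma cells from Ptch+/-;p53-/- allografts in nude mice, minced and collagenase-digested, grown in Neurobasal A with B-27, EGF 20 ng/ml, bFGF 20 ng/ml, nonessential amino acids and N-acetyl cysteine 60 µg/ml. Seeded in 96-well plates, treated 72 h, viability read by MTS; mean ± SD.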

[10] = Induction of apoptosis in mouse medulloblastoma cells isolated from Ptch+/- p53-/- mouse assessed as early apoptotic cells at 10 uM measured after 24 hrs by Annexin V-FITC/propidium iodide staining based flow cytometry (reference value: 0.7%); type: functional, Medulloblastoma cell
[11] = Induction of apoptosis in mouse medulloblastoma cells isolated from Ptch+/- p53-/- mouse assessed as late apoptotic cells at 10 uM measured after 24 hrs by Annexin V-FITC/propidium iodide staining based flow cytometry (reference value: 0.1%); type: functional, Medulloblastoma cell
[12] = target: Protein smoothened (Mus musculus) (UniProt P56726); test: Inhibition of Smo in mouse medulloblastoma cells isolated from Ptch+/- p53-/- mouse assessed as decrease in Gli1-mRNA expression at 0.1 uM by qRT-PCR analysis
[13] = Half life in Sprague-Dawley rat at 3 mg/kg, po; type: ADME, organism-based; conditions: in vivo
Summary of the method: (§2)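 SD rats; single dose 1.0 mg/kg i.v. or 3.0 mg/kg p.o., vehicle DMSO, Tween 80, normal saline. Plasma concentration–time profiles give CL, Vss, T1/2, Cmax, Tmax, AUC0-∞ and MRT, with oral bioavailability F estimated from p.o. versus i.v. exposure. Values are the average of three runs.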

[14] = Half life in Sprague-Dawley rat at 1 mg/kg, iv; type: ADME, organism-based; conditions: in vivo; summary of the method: as §2
[15] = Tmax in Sprague-Dawley rat at 3 mg/kg, po; type: ADME, organism-based; conditions: in vivo; summary of the method: as §2
[16] = Cmax in Sprague-Dawley rat at 3 mg/kg, po; type: ADME, organism-based; set-up: dose 3 mg/kg, route oral; conditions: in vivo; summary of the method: as §2
[17] = AUClast in Sprague-Dawley rat at 3 mg/kg, po; type: ADME, organism-based; set-up: dose 3 mg/kg, time 0 - last, route oral; conditions: in vivo; summary of the method: as §2
[18] = AUClast in Sprague-Dawley rat at 1 mg/kg, iv; type: ADME, organism-based; set-up: dose 1 mg/kg, time 0 - last, route intravenous; conditions: in vivo; summary of the method: as §2
[19] = AUC (0 to infinity) in Sprague-Dawley rat at 3 mg/kg, po; type: ADME, organism-based; set-up: dose 3 mg/kg, route oral, time infinity; conditions: in vivo; summary of the method: as §2
[20] = AUC (0 to infinity) in Sprague-Dawley rat at 1 mg/kg, iv; type: ADME, organism-based; set-up: dose 1 mg/kg, time infinity, route intravenous; conditions: in vivo; summary of the method: as §2
[21] = Clearance in Sprague-Dawley rat at 1 mg/kg, iv; type: ADME, organism-based; conditions: in vivo; summary of the method: as §2
[22] = MRT (0 to infinity) in Sprague-Dawley rat at 3 mg/kg, po; type: ADME, organism-based; conditions: in vivo; summary of the method: as §2
[23] = MRT (0 to infinity) in Sprague-Dawley rat at 1 mg/kg, iv; type: ADME, organism-based; conditions: in vivo; summary of the method: as §2
[24] = Volume of distribution at steady state in Sprague-Dawley rat at 1 mg/kg, iv; type: ADME, organism-based; conditions: in vivo, read-out: Vdss; summary of the method: as §2
[25] = In vivo inhibition of Smo-mediated Hh signalling pathway in athymic nude mouse implanted with mouse Ptch+/- p53-/- medulloblastoma cells assessed as suppression of Gli1-mRNA expression at 25 and 50 mg/kg, ip bid for 13 days measured 4 hrs post last dose by RT-qPCR analysis; type: functional, organism-based
Summary of the method: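 Nude mice bearing subcutaneous Ptch+/-;p53-/- medulloblastoma allografts dosed i.p. twice daily for 13 days. Tumors collected 4 h after the last dose for Gli1 mRNA measurement; mean ± SD.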

[26] = Oral bioavailability in Sprague-Dawley rat at 3 mg/kg; type: ADME, organism-based; conditions: in vivo; summary of the method: as §2
[27] = Antitumor activity against mouse Ptch+/- p53-/- medulloblastoma cells implanted in athymic nude mouse assessed as tumor growth inhibition at 25 mg/kg, ip bid for 13 days relative to control; type: functional; conditions: Medulloblastoma cell, 312 h, read-out: TGI
Summary of the method: (§3)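 Primary Ptch+/-;p53-/- medulloblastoma passaged subcutaneously in athymic nude mice as 1 mm3 fragments in the right flank. Dosing began at 100–150 mm3: i.p. 25 or 50 mg/kg twice daily for 13 days. Calipers twice weekly, volume = L×W²/2, TGI from volume change against vehicle. Body weight tracked; tumor mean ± SEM, weight mean ± SD.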

[28] = Antitumor activity against mouse Ptch+/- p53-/- medulloblastoma cells implanted in athymic nude mouse assessed as tumor growth inhibition at 50 mg/kg, ip bid for 13 days relative to control; type: functional; conditions: Medulloblastoma cell, 312 h, read-out: TGI; summary of the method: as §3
Mus musculus = test: Toxicity in athymic nude mouse implanted with mouse Ptch+/- p53-/- medulloblastoma cells assessed as body weight loss at 25 and 50 mg/kg, ip bid for 13 days; type: organism-based; conditions: in vivo, 312 h; summary of the method: as §3
HEK293 = test: Inhibition of TNF-alpha stimulated NFkappaB transactivation in HEK293 cells at 20 uM measured after 24 hrs by dual luciferase reporter gene assay; type: cell-based; conditions: Homo sapiens
Summary of the method: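 HEK293 cells stimulated with TNF-α and treated for 24 h, then lysed for dual luciferase reporter analysis of NF-κB activity. Mean ± SD.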

Cc1ccc2c(n1)[C@H]([C@@H](C)C(=O)Nc1ccc(Cl)c(-c3ccccn3)c1)CC[C@H]2C
IC50 (Protein smoothened): 212 nM
IC50 [1]: 15000 nM
IC50 [2]: > 15000 nM

CC(=O)Nc1nc2c(s1)C[C@@H]1[C@H](C2)[C@H]([C@@H](C)C(=O)Nc2ccc(Cl)c(-c3ccccn3)c2)CC[C@H]1C
IC50 (Protein smoothened): > 1000 nM

C[C@@H]1CC[C@@H]([C@@H](C)C(=O)Nc2ccc(Cl)c(-c3ccccn3)c2)[C@H]2CC(=O)CC[C@H]21
IC50 (Protein smoothened): 290 nM

CC1=C2C[C@H]3[C@@H](CC=C4C[C@@H](O)CC[C@@]43C)[C@@H]2CC[C@]12O[C@@H]1C[C@H](C)CN[C@H]1[C@H]2C
inhibition [3]: Active
inhibition [4]: Active

COC(=O)[C@H](C)c1ccc(C)c2ccc(C(=O)Nc3ccc(Cl)c(-c4ccccn4)c3)nc12
IC50 (Protein smoothened): 270 nM

O=S(=O)(NCCNC/C=C/c1ccc(Br)cc1)c1cccc2cnccc12
inhibition (LS174T): Active

Cc1ccc2c(n1)[C@H]([C@@H](C)C(=O)Nc1ccc(Cl)c(-c3nc(C4CC4)no3)c1)CC[C@H]2C
IC50 (Protein smoothened): 220 nM

Cc1ccc2c(n1)[C@H]([C@@H](C)C(=O)Nc1ccc(Cl)c(-c3nc4ccccc4s3)c1)CC[C@H]2C
IC50 (Protein smoothened): 282 nM

Cc1ccc2c(n1)[C@H]([C@@H](C)C(=O)Nc1ccc(Cl)c(-c3nc4ccccc4n3C)c1)CC[C@H]2C
IC50 (Protein smoothened): 9.53 nM
Ratio IC50 [5]: 4 to 5
IC50 [1]: > 20000 nM
IC50 [2]: > 15000 nM
inhibition [6]: Active
inhibition [7]: Dose-dependent effect
inhibition [8]: Active
inhibition [9]: Active
Activity (Medulloblastoma cell): Dose-dependent effect
Activity [10]: 21.7%
Activity [11]: 4.6%
inhibition [12]: Active
half-life [13]: 1.4 h
half-life [14]: 5.95 h
Tmax [15]: 0.25 h
Cmax [16]: 799 ng/mL
AUC(0-t) [17]: 1460 ng·h/mL
AUC(0-t) [18]: 1780 ng·h/mL
AUC(0-inf) [19]: 1480 ng·h/mL
AUC(0-inf) [20]: 1840 ng·h/mL
clearance [21]: 9.31 mL/min/kg
MRT inf [22]: 1.53 h
MRT inf [23]: 3.97 h
Vd [24]: 2.23 L/kg
inhibition [25]: Active
bioavailability [26]: 27.4%
inhibition in vivo at 25 mg/kg [27]: 81.7%
inhibition in vivo at 50 mg/kg [28]: 91.5%
Activity (Mus musculus): Non-Toxic

C[C@@H]1CC[C@@H]2[C@]34OO[C@](C)(CC[C@@H]13)OC4O[C@]2(C)C(=O)Nc1ccc(Cl)c(-c2ccccn2)c1 (some centres not stated)
IC50 (Protein smoothened): 180 nM

Cc1ccc(S(=O)(=O)/C=C/C#N)cc1
inhibition (HEK293): Active

Cc1ccc2c(n1)[C@H]([C@@H](C)C(=O)Nc1ccc(Cl)c(-c3ccc(N4C[C@@H](C)O[C@@H](C)C4)cn3)c1)CC[C@H]2C
IC50 (Protein smoothened): > 1000 nM

CS(=O)(=O)c1ccc(C(=O)Nc2ccc(Cl)c(-c3ccccn3)c2)c(Cl)c1
inhibition [7]: Dose-dependent effect
Activity (Medulloblastoma cell): Dose-dependent effect

Cc1ccc2c(n1)[C@H]([C@@H](C)C(=O)Nc1ccc(Cl)c(-c3nc4ccccc4o3)c1)CC[C@H]2C
IC50 (Protein smoothened): 243 nM

Cc1ccc2c(n1)[C@H]([C@@H](C)C(=O)Nc1ccc(Cl)c(-c3noc(C)n3)c1)CC[C@H]2C
IC50 (Protein smoothened): > 1000 nM
